# ChEMBL document CHEMBL1799933, “Discovery of a selective allosteric M1 receptor modulator with suitable development properties based on a quinolizidinone carboxylic acid scaffold” (J Med Chem, 2011)
# Active and inactive are the calls of the source. No cut-off for these calls is given here.
# What was measured:
# [1] = target: T1, Muscarinic acetylcholine receptor M1 (Homo sapiens) (UniProt P11229); assay: Agonist activity at human muscarinic M1 receptor expressed in CHONFAT cells assessed as enhancement of acetylcholine-induced calcium mobilization preincubated for 4 mins measured after 1 hr by FLIPR assay; type: functional, cell-based
# T1 sequence (whole entry): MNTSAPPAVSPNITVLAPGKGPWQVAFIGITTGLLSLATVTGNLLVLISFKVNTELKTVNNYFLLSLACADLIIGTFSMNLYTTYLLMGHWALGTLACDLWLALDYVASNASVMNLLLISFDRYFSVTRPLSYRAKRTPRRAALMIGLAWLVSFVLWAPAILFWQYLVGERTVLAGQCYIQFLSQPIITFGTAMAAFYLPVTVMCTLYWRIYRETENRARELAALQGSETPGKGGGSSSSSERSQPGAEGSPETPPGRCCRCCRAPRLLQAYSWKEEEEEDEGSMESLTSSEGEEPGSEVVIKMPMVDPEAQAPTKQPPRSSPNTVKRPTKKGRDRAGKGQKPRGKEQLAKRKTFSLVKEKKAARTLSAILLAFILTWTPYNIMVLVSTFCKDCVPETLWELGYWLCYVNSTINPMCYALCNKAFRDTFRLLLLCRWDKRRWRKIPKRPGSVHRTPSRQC
# Outline: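 CHO-NFAT cells expressing the named muscarinic receptor (human M1–M4; rhesus, dog or rat M1 in CHO-K1) were plated at 25,000 cells/well and grown overnight at 37 °C, 6% CO2. Cells were loaded with 1 μM Fluo-4AM for 1 h, washed, and preincubated 4 min with serially diluted compound (final DMSO 0.67%). They were then stimulated 4 min with an EC20 of ACh, and Ca2+ flux was read by FLIPR384.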
# [2] = Plasma protein binding in human serum by equilibrium dialysis method; type: ADME, cell-free; conditions: read-out: PPB (converted)
# Outline: (§1)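 Protein binding measured by equilibrium dialysis against rat or human serum.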
# [3] = Ratio of drug level in cerebrospinal fluid to fraction unbound level in plasma of Sprague-Dawley rat at 10 mg/kg, po; type: ADME, organism-based; set-up: dose 10 mg/kg, route oral; conditions: in vivo
# [4] = tested on: Plasma; assay: Drug level in Sprague-Dawley rat plasma at 10 mg/kg, po; type: ADME, organism-based; set-up: dose 10 mg/kg, route oral; conditions: in vivo
# Outline: (§2)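 Rats dosed orally at 10 mpk. Plasma, brain and CSF sampled at 2 h and concentrations determined by bioanalysis.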
# [5] = Lipophilicity, log P of the compound; type: physicochemical; conditions: octanol/water
# [6] = Passive permeability of the compound at 5 uM; type: ADME; conditions: not told
# [7] = tested on: Cerebrospinal fluid; assay: Drug level in Sprague-Dawley rat cerebrospinal fluid at 10 mg/kg, po; type: ADME, organism-based; set-up: dose 10 mg/kg, route oral; conditions: in vivo, read-out: Drug uptake; outline: as §2
# [8] = Plasma protein binding in rat serum by equilibrium dialysis method; type: ADME, cell-free; conditions: read-out: PPB (converted); outline: as §1
# [9] = tested on: Mus musculus; assay: Antiamnesic activity against scopolamine-induced dementia in ip dosed B6SJL mouse assessed as increase in freezing behavior at 7.4 uM plasma concentration; type: functional, organism-based
# [10] = Ratio of drug level in brain to plasma of Sprague-Dawley rat at 10 mg/kg, po; type: ADME, organism-based; set-up: dose 10 mg/kg, route oral; conditions: read-out: BPR; outline: as §2
# [11] = Fraction unbound in rat plasma; type: ADME, cell-free
# [12] = Fraction unbound in human plasma; type: ADME, cell-free
# [13] = tested on: Brain; assay: Drug level Sprague-Dawley rat brain at 10 mg/kg, po; type: ADME, organism-based; set-up: dose 10 mg/kg, route oral; conditions: in vivo, read-out: Drug uptake; outline: as §2
# [14] = tested on: Canis familiaris; assay: Metabolic stability in po dosed portal vein cannulated dog assessed as level of presystemic G1 glucuronidation by scintillation counting; type: ADME, organism-based, Canis lupus familiaris; conditions: in vivo
# [15] = tested on: Mus musculus; assay: Antiamnesic activity against scopolamine-induced dementia in ip dosed B6SJL mouse assessed as increase in freezing behavior at 33 uM plasma concentration; type: functional, organism-based
# [16] = Oral bioavailability in rat at 3 mg/kg; type: ADME, organism-based; conditions: in vivo
# Outline: (§3)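 Rats (n = 2) dosed orally at 3 mg/kg and IV at 1 mg/kg. Interanimal variability under 20% for all values.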
# [17] = Clearance in dog at 3 mg/kg, po and 1 mg/kg, iv; type: ADME, organism-based, Canis lupus familiaris; conditions: in vivo
# Outline: (§4)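 Dog PK, n = 2 animals. Given orally at 3 mg/kg and intravenously at 1 mg/kg. Interanimal variability under 20% for all values.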
# [18] = Oral bioavailability in dog at 3 mg/kg; type: ADME, organism-based, Canis lupus familiaris; conditions: in vivo; outline: as §4
# [19] = Half life in dog at 3 mg/kg, po and 1 mg/kg, iv; type: ADME, organism-based, Canis lupus familiaris; conditions: in vivo; outline: as §4
# [20] = Clearance in rat at 3 mg/kg, po and 1 mg/kg, iv; type: ADME, organism-based; conditions: in vivo; outline: as §3
# [21] = Half life in rat at 3 mg/kg, po and 1 mg/kg, iv; type: ADME, organism-based; conditions: in vivo; outline: as §3
smiles,measurement,setting,value
N#CC1(c2cccc(F)c2)CCN(Cc2cc(C(=O)O)c(=O)n3ccccc23)CC1,IP,[1],562 nM
N#CC1(c2cccnc2)CCN(Cc2cc(C(=O)O)c(=O)n3ccccc23)CC1,fraction unbound,[2],0.361
same,Ratio,[3],< 0.1
same,concentration,[4],1720 nM
same,IP,[1],363 nM
same,logP,[5],-0.4
same,Papp at 5 µM,[6],39 ×10⁻⁶ cm/s
same,concentration,[7],40 nM
same,fraction unbound,[8],0.509
N#CC1(c2cc(-c3ccccc3)ccn2)CCN(Cc2cc(C(=O)O)c(=O)n3ccccc23)CC1,IP,[1],659 nM
N#CC1(c2ccccc2F)CCN(Cc2cc(C(=O)O)c(=O)n3ccccc23)CC1,fraction unbound,[2],0.055
same,IP,[1],81 nM
same,fraction unbound,[8],0.102
N#CC1(c2cccc(Cl)n2)CCN(Cc2cc(C(=O)O)c(=O)n3ccccc23)CC1,fraction unbound,[2],0.071
same,IP,[1],133 nM
same,fraction unbound,[8],0.218
N#Cc1ccc(N2CCN(Cc3cc(C(=O)O)c(=O)n4ccccc34)CC2)cc1,Activity,[9],Active
N#CC1(c2cc(F)ccn2)CCN(Cc2cc(C(=O)O)c(=O)n3ccccc23)CC1,IP,[1],244 nM
N#CC1(c2ccccc2)CCN(Cc2cc(C(=O)O)c(=O)n3ccccc23)CC1,fraction unbound,[2],0.101
same,Kp,[10],0.39
same,Ratio,[3],0.25
same,concentration,[4],321 nM
same,IP,[1],151 nM
same,fraction unbound,[11],0.1
same,fraction unbound,[12],0.1
same,concentration,[13],127 nM
same,Papp at 5 µM,[6],27 ×10⁻⁶ cm/s
same,concentration,[7],8 nM
same,fraction unbound,[8],0.135
COc1ccccc1C1(C#N)CCN(Cc2cc(C(=O)O)c(=O)n3ccccc23)CC1,IP,[1],164 nM
Cc1cccc(C2(C#N)CCN(Cc3cc(C(=O)O)c(=O)n4ccccc34)CC2)c1,fraction unbound,[2],0.048
same,IP,[1],88 nM
same,fraction unbound,[8],0.059
[3H]OC(=O)c1cc(CN2CCC(C#N)(c3ccccn3)CC2)c2ccccn2c1=O,Stability,[14],50%
COc1ccc(Cn2cc(C(=O)O)c(=O)c3ccccc32)cc1,Activity,[15],Active
Cc1ccnc(C2(C#N)CCN(Cc3cc(C(=O)O)c(=O)n4ccccc34)CC2)c1,fraction unbound,[2],0.235
same,bioavailability,[16],24%
same,Kp,[10],0.07
same,clearance,[17],10.1 mL/min/kg
same,bioavailability,[18],47%
same,Ratio,[3],0.25
same,concentration,[4],3070 nM
same,half-life,[19],3.9 h
same,IP,[1],44 nM
same,clearance,[20],17.7 mL/min/kg
same,concentration,[13],233 nM
same,half-life,[21],1.9 h
same,Papp at 5 µM,[6],27 ×10⁻⁶ cm/s
same,concentration,[7],180 nM
same,fraction unbound,[8],0.467
Cc1cccc(C2(C#N)CCN(Cc3cc(C(=O)O)c(=O)n4ccccc34)CC2)n1,fraction unbound,[2],0.158
same,IP,[1],148 nM
same,fraction unbound,[8],0.249
N#CC1CCN(Cc2cc(C(=O)O)c(=O)n3ccccc23)CC1,IP,[1],7650 nM
COc1ccnc(C2(C#N)CCN(Cc3cc(C(=O)O)c(=O)n4ccccc34)CC2)c1,fraction unbound,[2],0.217
same,IP,[1],224 nM
same,fraction unbound,[8],0.485
Cc1ccccc1C1(C#N)CCN(Cc2cc(C(=O)O)c(=O)n3ccccc23)CC1,fraction unbound,[2],0.038
same,Kp,[10],0.48
same,Ratio,[3],0.5
same,concentration,[4],234 nM
same,IP,[1],68 nM
same,concentration,[13],114 nM
same,Papp at 5 µM,[6],24 ×10⁻⁶ cm/s
same,concentration,[7],16 nM
same,fraction unbound,[8],0.051
CCc1ccnc(C2(C#N)CCN(Cc3cc(C(=O)O)c(=O)n4ccccc34)CC2)c1,fraction unbound,[2],0.134
same,IP,[1],84 nM
same,fraction unbound,[8],0.272
Cc1ccc(C2(C#N)CCN(Cc3cc(C(=O)O)c(=O)n4ccccc34)CC2)nc1,fraction unbound,[2],0.175
same,IP,[1],204 nM
same,fraction unbound,[8],0.348
N#CC1(c2cc(C(F)(F)F)ccn2)CCN(Cc2cc(C(=O)O)c(=O)n3ccccc23)CC1,IP,[1],2720 nM
O=C(O)c1cc(CN2CCC(c3ccccc3)CC2)c2ccccn2c1=O,IP,[1],1340 nM
N#CC1(c2ccc(F)cc2)CCN(Cc2cc(C(=O)O)c(=O)n3ccccc23)CC1,IP,[1],194 nM
Cc1cccnc1C1(C#N)CCN(Cc2cc(C(=O)O)c(=O)n3ccccc23)CC1,IP,[1],1940 nM
N#CC1(c2ccncc2)CCN(Cc2cc(C(=O)O)c(=O)n3ccccc23)CC1,IP,[1],938 nM
CSc1cccc(C2(C#N)CCN(Cc3cc(C(=O)O)c(=O)n4ccccc34)CC2)n1,fraction unbound,[2],0.012
same,IP,[1],100 nM
same,fraction unbound,[8],0.057
